Each block holds one molecule with its values, some of them ahead of it. Calls of active or inactive are those of the source. The rule behind the calls is not given here.
What was measured:
[1] = target: T1, Very long chain fatty acid elongase 6 (Homo sapiens, UniProt Q9H5J4); experiment: Inhibition of human ELOVL6 expressed in Pichia pastoris using palmitoyl-CoA by long chain fatty acyl-CoA elongation assay
T1 sequence (Q9H5J4 whole entry): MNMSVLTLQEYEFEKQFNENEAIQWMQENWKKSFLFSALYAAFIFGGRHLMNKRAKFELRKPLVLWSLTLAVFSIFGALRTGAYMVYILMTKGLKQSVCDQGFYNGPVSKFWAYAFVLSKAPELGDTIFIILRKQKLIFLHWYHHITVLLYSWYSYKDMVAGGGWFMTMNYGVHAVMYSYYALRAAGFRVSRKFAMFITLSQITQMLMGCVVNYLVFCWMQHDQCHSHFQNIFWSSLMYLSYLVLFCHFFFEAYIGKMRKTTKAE
How it was run: (§1)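 Microsomes (3 μg) from Pichia pastoris SMD1168 expressing FLAG-tagged human or mouse ELOVL6 were incubated 1 h at 37 °C in 100 mM potassium phosphate pH 6.5 with 40 μM palmitoyl-CoA, 20 μM malonyl-CoA plus [14C]-malonyl-CoA, 500 μM NADPH, 200 μM BSA and 1 μM rotenone. DMSO was 1.0% final. After HCl hydrolysis, filter-retained 14C was counted. IC50 came from nonlinear regression on % of control.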

[2] = Unbound fraction in C57BL/6N mouse plasma; assay type: ADME, cell-free
How it was run: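 Equilibrium dialysis was run with C57BL/6N mouse plasma adjusted to pH 7.4 and spiked with 1 μM compound, dialysed against PBS for 6 h at 37 °C. Both sides were analysed by LC-MS/MS. Unbound fraction = Cf/Cp × 100. Mean of n = 3.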

[3] = target: T2, Very long chain fatty acid elongase 6 (Mus musculus, UniProt Q920L5); experiment: Inhibition of mouse ELOVL6 expressed in Pichia pastoris using palmitoyl-CoA by long chain fatty acyl-CoA elongation assay; how it was run: as §1
T2 sequence (Q920L5 whole entry): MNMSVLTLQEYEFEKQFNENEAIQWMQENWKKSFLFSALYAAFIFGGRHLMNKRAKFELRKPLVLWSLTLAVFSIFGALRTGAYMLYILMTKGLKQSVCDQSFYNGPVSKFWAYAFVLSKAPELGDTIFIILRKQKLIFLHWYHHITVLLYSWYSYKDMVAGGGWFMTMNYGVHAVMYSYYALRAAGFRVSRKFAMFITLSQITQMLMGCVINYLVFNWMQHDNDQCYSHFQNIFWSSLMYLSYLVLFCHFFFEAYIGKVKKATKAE

[4] = target: T2, Very long chain fatty acid elongase 6; experiment: Inhibition of ELOVL6 in mouse H2.35 cells assessed as elongation index; assay type: cell-based
How it was run: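 Subconfluent mouse hepatoma H2.35 cells were kept at 33 °C in DMEM with 200 nM dexamethasone and 4% FBS. Lipids were hydrolysed in NaOH at 70 °C, and fatty acids extracted and quantified by radio-HPLC. Elongation index = (C18:0 + C18:1) / (C16:0 + C16:1).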

Mus musculus [5] = experiment: Reduction of elongation index of total fatty acids in C57BL/6J mouse plasma at 30 mg/kg, po twice daily for 3 days; assay type: functional, organism-based; set-up: dose 30 mg/kg
How it was run: (§2)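 Male C57BL/6J mice received 30 mg/kg orally twice daily for 3 days. Liver and plasma were hydrolysed in NaOH/ethanol with C17:0 internal standard. Fatty acids were derivatized with 2-nitrophenylhydrazine and measured by HPLC-UV at 400 nm. Elongation index (C18/C16) was expressed as % of vehicle control. Six mice per group.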

[6] = target: T3, Very long chain fatty acid elongase 1 (Homo sapiens, UniProt Q9BW60); experiment: Inhibition of human ELOVL1
T3 sequence (Q9BW60 whole entry): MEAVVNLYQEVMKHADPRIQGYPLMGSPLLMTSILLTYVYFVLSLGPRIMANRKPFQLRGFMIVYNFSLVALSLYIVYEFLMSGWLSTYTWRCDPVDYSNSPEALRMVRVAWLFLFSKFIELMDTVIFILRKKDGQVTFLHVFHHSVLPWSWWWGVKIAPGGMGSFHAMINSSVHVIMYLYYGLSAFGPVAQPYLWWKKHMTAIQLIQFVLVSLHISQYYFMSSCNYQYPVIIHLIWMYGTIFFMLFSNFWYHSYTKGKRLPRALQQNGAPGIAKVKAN
How it was run: (§3)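 Microsomes were prepared from Pichia pastoris SMD1168 expressing FLAG-tagged human or mouse ELOVL. Incubation ran 1 h at 37 °C in 100 mM potassium phosphate pH 6.5 with 200 μM BSA, 500 μM NADPH, 1 μM rotenone, 20 μM malonyl-CoA plus [14C]-malonyl-CoA, and acyl-CoA: ELOVL1 and ELOVL3, 10 μM stearoyl-CoA; ELOVL2, 10 μM arachidonoyl-CoA; ELOVL5, 40 μM arachidonoyl-CoA. DMSO was 1.0% final. Products were acid-hydrolysed and filter-bound radioactivity counted.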

[7] = Plasma concentration in C57BL/6J mouse at 30 mg/kg, po after 8 hrs; assay type: ADME, organism-based; set-up: dose 30 mg/kg, route oral; details: read-out: Concentration_plasma
How it was run: (§4)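 Male C57BL/6J mice were given a single oral gavage of 30 mg/kg in 0.5% methylcellulose suspension. Plasma was sampled at 2, 4, 8 and 24 h, deproteinized with ethanol containing internal standard, and assayed. Values are means of n = 3 animals.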

[8] = Plasma concentration in C57BL/6J mouse at 30 mg/kg, po twice daily after 3 days; assay type: ADME, organism-based; set-up: dose 30 mg/kg, route oral
[9] = Plasma clearance in Sprague-Dawley rat at 1 mg/kg, iv and 3 mg/kg, po; assay type: ADME, organism-based
How it was run: (§5)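 Male SD rats, single dose: iv 1 mg/kg in PEG400/EtOH/H2O 50/10/40 or oral gavage 3 mg/kg in 0.5% methylcellulose suspension. Plasma was sampled at multiple time points up to 24 h, deproteinized with ethanol containing internal standard, and assayed. Values are means of n = 3 animals. Bioavailability was taken from AUC0-∞ after iv versus po.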

[10] = target: T4, Very long chain fatty acid elongase 3 (Mus musculus, UniProt O35949); experiment: Inhibition of mouse ELOVL3; how it was run: as §3
T4 sequence (O35949 whole entry): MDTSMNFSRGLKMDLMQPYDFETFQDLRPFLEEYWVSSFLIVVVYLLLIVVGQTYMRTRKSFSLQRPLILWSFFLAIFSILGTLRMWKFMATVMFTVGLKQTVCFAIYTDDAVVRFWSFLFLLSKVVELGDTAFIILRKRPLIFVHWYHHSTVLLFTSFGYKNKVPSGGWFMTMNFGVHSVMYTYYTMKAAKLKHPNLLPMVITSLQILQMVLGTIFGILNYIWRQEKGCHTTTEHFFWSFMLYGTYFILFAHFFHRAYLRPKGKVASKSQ

[11] = Half life in Sprague-Dawley rat at 1 mg/kg, iv; assay type: ADME, organism-based; set-up: dose 1 mg/kg, route intravenous; details: in vivo; how it was run: as §5
[12] = target: T5, Very long chain fatty acid elongase 2 (Homo sapiens, UniProt Q9NXB9); experiment: Inhibition of human ELOVL2; how it was run: as §3
T5 sequence (Q9NXB9 whole entry): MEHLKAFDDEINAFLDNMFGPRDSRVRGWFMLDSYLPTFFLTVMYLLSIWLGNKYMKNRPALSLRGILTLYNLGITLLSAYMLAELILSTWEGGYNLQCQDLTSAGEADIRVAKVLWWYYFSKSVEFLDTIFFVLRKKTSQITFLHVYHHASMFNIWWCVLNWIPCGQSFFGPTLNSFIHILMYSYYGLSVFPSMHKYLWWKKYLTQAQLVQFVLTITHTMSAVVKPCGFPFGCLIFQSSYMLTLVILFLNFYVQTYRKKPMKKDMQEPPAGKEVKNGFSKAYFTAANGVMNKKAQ

[13] = Cmax in Sprague-Dawley rat at 1 mg/kg, iv and 3 mg/kg, po; assay type: ADME, organism-based; details: in vivo; how it was run: as §5
[14] = Plasma concentration in C57BL/6J mouse at 30 mg/kg, po after 4 hrs; assay type: ADME, organism-based; set-up: dose 30 mg/kg, route oral; details: read-out: Concentration_plasma; how it was run: as §4
Mus musculus [15] = experiment: Reduction of elongation index of total fatty acids in C57BL/6J mouse liver at 30 mg/kg, po twice daily for 3 days; assay type: functional, organism-based; set-up: dose 30 mg/kg; how it was run: as §2
[16] = AUC (0 to infinity) in Sprague-Dawley rat at 1 mg/kg, iv and 3 mg/kg, po; assay type: ADME, organism-based; details: plasma; how it was run: as §5
[17] = Plasma concentration in C57BL/6J mouse at 10 mg/kg, po after 2 hrs; assay type: ADME, organism-based; set-up: dose 10 mg/kg, route oral
How it was run: (§6)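 Male C57BL/6J mice were given a single oral gavage of 10 mg/kg in 0.5% methylcellulose suspension. Abdominal-vein blood and liver were taken 2 h after dosing. Liver was homogenized in PBS pH 7.4. Plasma and homogenate were deproteinized with ethanol containing internal standard before analysis.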

[18] = target: T6, Very long chain fatty acid elongase 5 (Homo sapiens, UniProt Q9NYP7); experiment: Inhibition of human ELOVL5; how it was run: as §3
T6 sequence (Q9NYP7 whole entry): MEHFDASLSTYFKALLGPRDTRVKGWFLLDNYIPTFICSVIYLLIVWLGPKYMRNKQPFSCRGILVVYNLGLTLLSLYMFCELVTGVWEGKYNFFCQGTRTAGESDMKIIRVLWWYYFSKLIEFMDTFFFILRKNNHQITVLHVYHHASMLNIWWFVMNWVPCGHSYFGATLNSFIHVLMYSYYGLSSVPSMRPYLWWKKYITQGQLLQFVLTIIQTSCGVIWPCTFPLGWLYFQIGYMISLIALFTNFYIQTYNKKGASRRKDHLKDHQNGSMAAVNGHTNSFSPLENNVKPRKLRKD

[19] = target: T7, Very long chain fatty acid elongase 3 (Homo sapiens, UniProt Q9HB03); experiment: Inhibition of human ELOVL3; how it was run: as §3
T7 sequence (Q9HB03 whole entry): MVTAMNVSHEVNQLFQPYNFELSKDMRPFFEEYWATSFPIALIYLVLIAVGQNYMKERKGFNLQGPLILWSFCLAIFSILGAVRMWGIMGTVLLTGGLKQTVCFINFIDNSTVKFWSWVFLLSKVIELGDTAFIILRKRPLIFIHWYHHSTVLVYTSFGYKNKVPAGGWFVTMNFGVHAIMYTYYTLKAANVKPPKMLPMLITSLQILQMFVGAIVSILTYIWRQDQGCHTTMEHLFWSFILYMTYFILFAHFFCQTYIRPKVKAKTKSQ

Mus musculus [20] = experiment: Reduction of elongation index of liver lipids in C57BL/6J mouse at 1 mg/kg, po; assay type: functional, organism-based; set-up: dose 1 mg/kg
How it was run: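 Male C57BL/6J mice were dosed orally in 0.5% methylcellulose. [1-14C]palmitic acid, 10 μCi/body, was given intraperitoneally 1 h later. Liver was taken 2 h after dosing and saponified in KOH/ethanol at 70 °C. Labelled fatty acids were quantified by radio-HPLC, with elongation index C18/C16 expressed as % of control. Four mice per treatment.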

[21] = Plasma concentration in C57BL/6J mouse at 30 mg/kg, po after 2 hrs; assay type: ADME, organism-based; set-up: dose 30 mg/kg, route oral; details: read-out: Concentration_plasma; how it was run: as §4
[22] = Drug level in C57BL/6J mouse liver at 10 mg/kg, po after 2 hrs; assay type: ADME, organism-based; set-up: dose 10 mg/kg, route oral; details: read-out: Drug uptake; how it was run: as §6
[23] = Plasma concentration in C57BL/6J mouse at 1 mg/kg, po after 2 hrs; assay type: ADME, organism-based; set-up: dose 1 mg/kg, route oral
[24] = Oral bioavailability in Sprague-Dawley rat at 3 mg/kg; assay type: ADME, organism-based; details: in vivo; how it was run: as §5
[25] = Volume of distribution at steady state in Sprague-Dawley rat at 1 mg/kg, iv; assay type: ADME, organism-based; set-up: dose 1 mg/kg, route intravenous; details: in vivo, read-out: Vdss; how it was run: as §5

fraction unbound [2]: 0.053
SMILES: O=C1Nc2ccc(Cl)cc2C(CNC(=O)c2ccc(F)cc2)(C(F)(F)F)O1 (stereo unspecified)

IC50 [3]: 29 nM | IC50 [4]: 58 nM
SMILES: O=C1Nc2ccc(-n3cccn3)cc2C(CNC(=O)c2ccc(F)cc2)(C(F)(F)F)O1 (single isomer, unassigned; (+))

IC50 [6]: 7000 nM | concentration at 8 h [7]: 700 nM | concentration at 72 h [8]: > 540 nM | clearance [9]: 11 mL/min/kg | fraction unbound [2]: 0.107 | IC50 [10]: 19 nM | half-life [11]: 1.9 h | IC50 [12]: > 10000 nM | IC50 [3]: 14 nM | Cmax [13]: 2400 nM | concentration at 4 h [14]: 3700 nM | AUC(0-inf) [16]: 4.69 µM·h | concentration at 2 h [17]: 660 nM | IC50 [18]: > 10000 nM | IC50 [4]: 3.6 nM | IC50 [19]: 130 nM | concentration at 2 h [21]: 11700 nM | concentration at 2 h [22]: 12500 nM | concentration at 2 h [23]: 540 nM | bioavailability [24]: 30% | Vd [25]: 0.7 L/kg
SMILES: O=C1Nc2ccc(-c3ccn[nH]3)cc2[C@](CNC(=O)c2ccc(F)cc2)(C(F)(F)F)O1
Activity (Mus musculus [5]): inactive | Activity (Mus musculus [15]): Active | Activity (Mus musculus [20]): Active

Continued, molecule first:

SMILES: CCC1(COC(=O)Nc2ccc(F)cc2)OC(=O)Nc2ccc(Cl)cc21 (stereo unspecified)
IC50 [1]: 2260 nM

SMILES: O=C1Nc2ccc(Cl)cc2C(CNC(=O)c2ccc(-c3ccccc3)cc2)(C(F)(F)F)O1 (stereo unspecified)
IC50 [1]: > 10000 nM

SMILES: CC(C)C1(COC(=O)Nc2ccc(F)cc2)OC(=O)Nc2ccc(Cl)cc21 (stereo unspecified)
IC50 [1]: 5030 nM

SMILES: O=C(Nc1ccc(F)cc1)OCC1(C(F)(F)F)OC(=O)Nc2ccc(Cl)cc21 (stereo unspecified)
IC50 [1]: 142 nM

From ChEMBL document CHEMBL1154682, “Discovery of novel benzoxazinones as potent and orally active long chain fatty acid elongase 6 inhibitors” (J Med Chem, 2009)
